Active and inactive are the calls of the source. The rule behind the calls is not given here.
How the values were obtained:
[1] = molecular target: T1, Histone-arginine methyltransferase CARM1 (Homo sapiens, UniProt Q86X55); assay: Inhibition of full-length Halo-tagged human CARM1 (1 to 608 residues) expressed in 293-F cells using [3H]-SAM and biotinylated histone peptides by scintillation proximity based radiometric assay; format: cell-based
T1 sequence (Q86X55 whole entry): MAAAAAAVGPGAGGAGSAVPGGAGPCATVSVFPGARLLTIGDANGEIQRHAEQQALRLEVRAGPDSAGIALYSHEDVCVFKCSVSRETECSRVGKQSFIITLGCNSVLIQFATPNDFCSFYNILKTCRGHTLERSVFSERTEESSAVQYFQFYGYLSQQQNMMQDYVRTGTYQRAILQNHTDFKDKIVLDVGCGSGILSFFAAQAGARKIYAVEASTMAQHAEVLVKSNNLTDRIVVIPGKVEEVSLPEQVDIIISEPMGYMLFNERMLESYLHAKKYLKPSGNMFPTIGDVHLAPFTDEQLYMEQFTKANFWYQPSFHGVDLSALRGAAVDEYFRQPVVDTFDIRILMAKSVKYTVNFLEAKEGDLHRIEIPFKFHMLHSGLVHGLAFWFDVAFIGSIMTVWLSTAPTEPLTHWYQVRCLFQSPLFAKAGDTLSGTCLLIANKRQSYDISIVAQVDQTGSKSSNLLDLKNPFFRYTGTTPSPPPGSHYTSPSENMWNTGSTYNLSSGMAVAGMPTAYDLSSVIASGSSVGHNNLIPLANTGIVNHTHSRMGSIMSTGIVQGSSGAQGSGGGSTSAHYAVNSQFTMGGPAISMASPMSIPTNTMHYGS

[2] = molecular target: Protein arginine N-methyltransferase 6 (Homo sapiens, UniProt Q96LA8); assay: Inhibition of PRMT6 (unknown origin)
Sequence of Protein arginine N-methyltransferase 6 (Q96LA8 whole entry): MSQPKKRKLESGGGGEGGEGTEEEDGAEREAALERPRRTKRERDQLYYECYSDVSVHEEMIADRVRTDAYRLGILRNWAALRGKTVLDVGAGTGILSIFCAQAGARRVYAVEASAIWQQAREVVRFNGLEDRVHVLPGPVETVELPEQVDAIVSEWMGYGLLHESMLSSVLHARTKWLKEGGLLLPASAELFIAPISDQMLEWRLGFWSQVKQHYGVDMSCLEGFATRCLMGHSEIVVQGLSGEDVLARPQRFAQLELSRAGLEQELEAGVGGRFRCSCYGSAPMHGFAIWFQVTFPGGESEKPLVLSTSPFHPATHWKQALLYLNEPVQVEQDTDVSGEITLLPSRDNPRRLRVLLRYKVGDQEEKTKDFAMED

[3] = molecular target: T2, Histone-arginine methyltransferase CARM1 (Homo sapiens) (UniProt Q86X55); assay: Inhibition of CARM1 in HEK293 cells assessed as reduction in BAF155 methylation at 10 uM incubated for 48 hrs by SDS-PAGE and immunoblotting
T2 sequence (whole entry): T1 sequence (Q86X55 whole entry)

[4] = molecular target: Protein arginine N-methyltransferase 8 (Homo sapiens, UniProt Q9NR22); assay: Inhibition of PRMT8 (unknown origin)
Sequence of Protein arginine N-methyltransferase 8 (Q9NR22 whole entry, the tested form may be a part): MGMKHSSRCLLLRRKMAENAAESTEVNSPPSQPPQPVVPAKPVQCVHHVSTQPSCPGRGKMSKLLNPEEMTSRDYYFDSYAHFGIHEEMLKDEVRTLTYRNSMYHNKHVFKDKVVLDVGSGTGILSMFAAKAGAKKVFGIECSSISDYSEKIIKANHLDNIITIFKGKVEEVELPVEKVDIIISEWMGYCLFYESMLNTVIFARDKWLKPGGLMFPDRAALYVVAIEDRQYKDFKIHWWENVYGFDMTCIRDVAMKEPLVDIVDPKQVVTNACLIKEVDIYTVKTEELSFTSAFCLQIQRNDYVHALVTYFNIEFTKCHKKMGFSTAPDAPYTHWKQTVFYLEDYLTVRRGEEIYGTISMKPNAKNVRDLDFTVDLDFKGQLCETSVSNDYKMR

[5] = molecular target: T1, Histone-arginine methyltransferase CARM1; assay: Binding affinity to full-length Halo-tagged human CARM1 (1 to 608 residues) expressed in 293-F cells by surface plasmon resonance assay
Procedure, shortened: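 About 4500 RU of CARM1 amine-coupled to a CM5 chip, blank cell used for reference subtraction. Compounds serially diluted in DMSO, then into HBS-EP buffer at 5% DMSO final. Contact time 30 s at 75 μL/min.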

[6] = molecular target: T2, Histone-arginine methyltransferase CARM1 (Homo sapiens); assay: Inhibition of full-length Halo-tagged human CARM1 (1 to 608 residues) expressed in 293-F cells at 10 uM using [3H]-SAM and biotinylated histone peptides by scintillation proximity based radiometric assay; format: cell-based
Procedure, shortened: (§1)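 Radiometric scintillation proximity assay. Tag-cleaved full-length human CARM1 (1–608) at 25 nM, with 0.7 μM C-terminally biotinylated H3 1–25 peptide and 1.9 μM [3H]-SAM in 20 mM bicine pH 8.5. Transfer of tritiated methyl to the peptide counted as cpm. Single compound concentration per line.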

[7] = molecular target: T2, Histone-arginine methyltransferase CARM1 (Homo sapiens); assay: Inhibition of full-length Halo-tagged human CARM1 (1 to 608 residues) expressed in 293-F cells at 50 uM using [3H]-SAM and biotinylated histone peptides by scintillation proximity based radiometric assay; format: cell-based; procedure, shortened: as §1
[8] = molecular target: T2, Histone-arginine methyltransferase CARM1 (Homo sapiens); assay: Binding affinity to full-length Halo-tagged human CARM1 (1 to 608 residues) expressed in 293-F cells assessed as change in melting temperature by Sypro orange dye based differential scanning fluorimetry; format: cell-based
[9] = molecular target: T2, Histone-arginine methyltransferase CARM1 (Homo sapiens); assay: Binding affinity to full-length Halo-tagged human CARM1 (1 to 608 residues) expressed in 293-F cells assessed as change in aggregation temperature by differential static light scattering; format: cell-based
Procedure, shortened: (§2)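 Full-length human CARM1 (residues 1–608) expressed as a HaloTag fusion in FreeStyle 293-F cells, HaloTag-purified, tag removed with TEV. Heated from 30 to 80 °C at 1 °C/min; aggregation temperature shift read by static light scattering.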

[10] = molecular target: T2, Histone-arginine methyltransferase CARM1 (Homo sapiens); assay: Binding affinity to full-length Halo-tagged human CARM1 (1 to 608 residues) expressed in 293-F cells assessed as change in melting temperature in presencee of SAM by Sypro orange dye based differential scanning fluorimetry; format: cell-based
[11] = molecular target: T2, Histone-arginine methyltransferase CARM1 (Homo sapiens); assay: Binding affinity to full-length Halo-tagged human CARM1 (1 to 608 residues) expressed in 293-F cells assessed as change in aggregation temperature in presence of SAM by differential static light scattering; format: cell-based; procedure, shortened: as §2
[12] = Selectivity index, ratio of IC50 for RMT6 (unknown origin) to IC50 for full-length Halo-tagged human CARM1 (1 to 608 residues) expressed in 293-F cells; format: cell-based
[13] = molecular target: Protein arginine N-methyltransferase 1 (Homo sapiens, UniProt Q99873); assay: Inhibition of PRMT1 (unknown origin)
Sequence of Protein arginine N-methyltransferase 1 (Q99873 whole entry): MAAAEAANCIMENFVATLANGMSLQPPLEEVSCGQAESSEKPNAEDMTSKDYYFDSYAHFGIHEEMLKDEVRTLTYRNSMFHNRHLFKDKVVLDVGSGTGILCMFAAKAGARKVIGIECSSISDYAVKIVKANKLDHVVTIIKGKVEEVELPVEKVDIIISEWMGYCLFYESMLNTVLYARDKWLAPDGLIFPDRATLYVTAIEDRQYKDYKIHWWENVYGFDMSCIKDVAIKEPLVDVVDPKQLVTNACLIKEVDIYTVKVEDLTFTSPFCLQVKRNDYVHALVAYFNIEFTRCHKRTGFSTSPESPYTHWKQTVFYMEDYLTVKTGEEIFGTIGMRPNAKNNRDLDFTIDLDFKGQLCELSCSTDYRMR

[14] = molecular target: Protein arginine N-methyltransferase 3 (Homo sapiens, UniProt O60678); assay: Inhibition of PRMT3 (unknown origin)
Sequence of Protein arginine N-methyltransferase 3 (O60678 whole entry): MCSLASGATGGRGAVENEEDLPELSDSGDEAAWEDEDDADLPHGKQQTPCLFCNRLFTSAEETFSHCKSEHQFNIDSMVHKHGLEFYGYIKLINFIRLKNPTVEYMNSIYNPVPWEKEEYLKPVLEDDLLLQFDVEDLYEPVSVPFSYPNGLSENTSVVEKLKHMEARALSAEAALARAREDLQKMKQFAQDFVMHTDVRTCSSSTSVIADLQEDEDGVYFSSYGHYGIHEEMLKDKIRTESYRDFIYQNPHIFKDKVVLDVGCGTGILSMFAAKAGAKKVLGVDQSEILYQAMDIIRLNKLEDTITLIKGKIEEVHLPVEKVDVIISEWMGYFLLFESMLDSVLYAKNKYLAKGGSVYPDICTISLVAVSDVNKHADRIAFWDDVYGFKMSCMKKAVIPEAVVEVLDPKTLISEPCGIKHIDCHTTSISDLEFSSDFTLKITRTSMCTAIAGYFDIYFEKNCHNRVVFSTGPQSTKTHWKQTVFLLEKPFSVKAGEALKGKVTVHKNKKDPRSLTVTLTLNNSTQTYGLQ

[15] = molecular target: Protein arginine N-methyltransferase 5 (Homo sapiens, UniProt O14744); assay: Inhibition of PRMT5 (unknown origin)
Sequence of Protein arginine N-methyltransferase 5 (O14744 whole entry): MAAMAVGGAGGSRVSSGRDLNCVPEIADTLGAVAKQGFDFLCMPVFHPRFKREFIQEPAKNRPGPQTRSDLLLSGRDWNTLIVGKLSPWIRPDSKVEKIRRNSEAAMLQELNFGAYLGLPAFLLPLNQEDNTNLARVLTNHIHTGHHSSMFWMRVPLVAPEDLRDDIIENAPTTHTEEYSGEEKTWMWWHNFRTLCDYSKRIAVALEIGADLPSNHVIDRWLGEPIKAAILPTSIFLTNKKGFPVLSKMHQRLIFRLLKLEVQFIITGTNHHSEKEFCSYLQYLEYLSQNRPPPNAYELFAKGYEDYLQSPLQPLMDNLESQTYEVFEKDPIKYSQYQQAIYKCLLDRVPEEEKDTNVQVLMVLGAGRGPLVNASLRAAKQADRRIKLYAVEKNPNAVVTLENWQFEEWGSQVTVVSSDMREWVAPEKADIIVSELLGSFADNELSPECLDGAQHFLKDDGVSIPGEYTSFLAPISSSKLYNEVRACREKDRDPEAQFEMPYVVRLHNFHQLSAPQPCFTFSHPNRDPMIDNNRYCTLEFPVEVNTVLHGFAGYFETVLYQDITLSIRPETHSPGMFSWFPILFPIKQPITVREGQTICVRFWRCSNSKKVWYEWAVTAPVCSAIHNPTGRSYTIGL

[16] = molecular target: T3, Protein arginine N-methyltransferase 7 (Homo sapiens, UniProt Q9NVM4); assay: Inhibition of PRMT7 (unknown origin)
T3 sequence (Q9NVM4 whole entry): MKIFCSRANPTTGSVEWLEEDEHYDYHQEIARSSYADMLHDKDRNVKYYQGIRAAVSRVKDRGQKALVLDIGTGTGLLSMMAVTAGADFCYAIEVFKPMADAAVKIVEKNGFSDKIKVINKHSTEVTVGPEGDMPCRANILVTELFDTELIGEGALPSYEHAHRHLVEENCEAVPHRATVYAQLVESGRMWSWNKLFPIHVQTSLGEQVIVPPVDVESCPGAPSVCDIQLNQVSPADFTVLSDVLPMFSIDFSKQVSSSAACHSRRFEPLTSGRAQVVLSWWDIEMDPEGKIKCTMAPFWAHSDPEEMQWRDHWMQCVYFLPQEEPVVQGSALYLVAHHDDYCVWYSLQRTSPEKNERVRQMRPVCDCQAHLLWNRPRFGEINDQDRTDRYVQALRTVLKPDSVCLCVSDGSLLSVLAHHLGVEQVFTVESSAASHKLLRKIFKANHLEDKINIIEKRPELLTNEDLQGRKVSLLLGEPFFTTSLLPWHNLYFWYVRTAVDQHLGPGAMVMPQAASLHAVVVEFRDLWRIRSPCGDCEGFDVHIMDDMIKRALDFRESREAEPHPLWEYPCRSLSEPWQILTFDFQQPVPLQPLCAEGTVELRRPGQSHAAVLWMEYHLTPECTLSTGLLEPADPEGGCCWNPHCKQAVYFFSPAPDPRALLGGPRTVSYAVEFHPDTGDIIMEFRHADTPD

[17] = molecular target: T2, Histone-arginine methyltransferase CARM1 (Homo sapiens); assay: Non-competitive inhibition of full-length Halo-tagged human CARM1 (1 to 608 residues) expressed in 293-F cells using [3H]-SAM and increasing biotinylated histone peptides by scintillation proximity based radiometric assay; format: cell-based
[18] = molecular target: T2, Histone-arginine methyltransferase CARM1 (Homo sapiens); assay: Non-competitive inhibition of full-length Halo-tagged human CARM1 (1 to 608 residues) expressed in 293-F cells using increasing [3H]-SAM and biotinylated histone peptides by scintillation proximity based radiometric assay; format: cell-based
[19] = molecular target: T2, Histone-arginine methyltransferase CARM1 (Homo sapiens); assay: Inhibition of CARM1 in HEK293 cells assessed as reduction in BAF155 methylation at 1 uM incubated for 48 hrs by SDS-PAGE and immunoblotting

| SMILES | IC50 [1] | IC50 [2] | IC50 ([1]; read-out: IC50) | IC50 [4] | IC50 ([2]; read-out: IC50) | inhibition [6] | inhibition [7] | also measured |
| --- | --- | --- | --- | --- | --- | --- | --- | --- |
| Cc1cc(C)n(-c2ccc(CNC(=O)C(C)N)cc2)n1 (configuration not stated) | Not Active | Not Active | – | – | – | – | – | – |
| CNCCN1CCC(OCc2ccccc2)CC1 | – | – | – | – | – | – | – | inhibition [3]: Active |
| NCC(=O)NCCc1ccccc1 | – | Not Active | 20.5 µM | Not Active | – | – | – | Kd [5]: Not Active |
| CNCCNC1CCN(c2cccc(-c3ccnc(C)n3)c2)CC1 | – | – | 11.1 µM | – | 8.9 µM | Active | Active | IC50 ([4]; read-out: IC50): 26 µM |
| CC(Cc1c[nH]c2ccccc12)NC(=O)CN (configuration not stated) | – | Not Active | > 65 µM | Not Active | – | Active | Active | – |
| C[C@H](N)C(=O)NCc1cccnc1N(C)Cc1ccccc1 | – | Not Active | > 30 µM | Not Active | – | Active | Active | – |
| Cc1cc(OCCNCCN)ccc1C(C)C | – | Not Active | 16.6 µM | Not Active | – | – | – | Kd [5]: Not Active |
| CC(C)(N)C(=O)NCc1cccnc1Oc1ccc(F)cc1F | Not Active | Not Active | – | – | – | – | – | – |
| CN(CCN)Cc1ccccc1 | – | – | 7.5 µM | – | 2.5 µM | Active | Active | IC50 ([4]; read-out: IC50): 6 µM |
| C[C@H](N)C(=O)NCc1cccnc1Oc1ccc(F)cc1F | – | – | 1.9 µM | Not Active | 14 µM | Active | Active | ΔTm [8]: 2.1 °C; ΔTm [9]: 1.9 °C; Activity [10]: Active; Activity [11]: Active; Kd ([5]; read-out: Kd): 9 µM |
| CN[C@@H](C)C(=O)NCc1cccnc1Oc1ccc(F)cc1F | Not Active | Not Active | – | – | – | – | – | – |
| C[C@@H](N)C(=O)NCc1cccnc1Oc1ccc(F)cc1F | – | Not Active | > 40 µM | – | – | – | – | – |
| CCC(c1ccc(OC)cc1)N(C)CCN (configuration not stated) | Not Active | – | – | Not Active | > 25 µM | – | – | – |
| CNCCN1CCCC1 | – | – | 3.1 µM | – | 1.9 µM | Active | Active | IC50 ([4]; read-out: IC50): 10 µM |
| Cc1cc(C)cc(Oc2ccc(CNC(=O)[C@H](C)N)cc2C)c1 | – | – | 0.05 µM | – | 5.2 µM | – | – | IC50 ([4]; read-out: IC50): > 50 µM; Ratio IC50 [12]: > 100; IC50 [13]: > 100 µM; IC50 [14]: > 100 µM; IC50 [15]: > 100 µM; IC50 [16]: > 100 µM; inhibition [17]: Active; inhibition [18]: Active; inhibition [19]: inactive; inhibition [3]: inactive |
| CC(N)C(=O)NCc1ccccc1 (configuration not stated) | – | Not Active | > 20 µM | Not Active | – | Active | Active | – |
| NCC(=O)NCc1cccnc1Oc1ccc(F)cc1F | – | Not Active | – | – | – | – | – | – |
| CNCC(=O)NCc1cccnc1Oc1ccc(F)cc1F | Not Active | Not Active | – | – | – | – | – | – |
| NCCN1CCC(c2nnc(Cn3ccnc3)n2C2CC2)CC1 | – | Not Active | > 50 µM | Not Active | – | Active | Active | – |
| NC1(C(=O)NCc2cccnc2Oc2ccc(F)cc2F)CC1 | Not Active | Not Active | – | – | – | – | – | – |

Source: ChEMBL document CHEMBL4425140, “Discovery of a Potent and Selective Coactivator Associated Arginine Methyltransferase 1 (CARM1) Inhibitor by Virtual Screening” (J Med Chem, 2016)
